Experimental findings from PubChem BioAssay are described below.

A short description of test [1]: reducers of endogenous Her2 protein level, primary screen, SKBR3 breast tumor cells, AlphaScreen, ATP viability (AID 461).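 For Her2 level: lower value means less Her2 protein in the cells.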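 For viability: percent of carrier control wells set as 100% viability.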 The following applies: 18-24 h, measured here: SKBR3 viability, ATP luminescence, at 10 µM.
The target in test [2] is Receptor tyrosine-protein kinase erbB-2 (Homo sapiens) (UniProt P04626). The test is described as above. The following applies: 18-24 h, at 10 µM, stronger effect = lower value.
Test [3] in a line: SK-BR-3 cell growth inhibitors, pilot screen, 24 h, human (AID 572;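 active = viability at or below 10% of carrier control in both of two separate runs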;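 note: compound exposure lasted between 18 and 24 h rather than exactly 24 h; 100% = carrier-treated control wells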). The following applies: SK-BR-3 viability, CellTiter-Glo luminescence, at 10 µM, stronger effect = lower value.
A short description of test [4]: HUVEC growth inhibition – cell-based, human, primary screen (AID 575;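 active = viability at or below 30% in both replicate assays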;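 note: 100% = median of untreated cell wells with 0.1% DMSO on each plate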). The following applies: HUVEC proliferation, CellTiter-Glo luminescence, 72 h; at 10 µM; stronger effect = lower value. In short, it runs like this: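 Assay system: primary human umbilical vein endothelial cells / Buffer or medium: endothelial basal medium with 2% FBS plus growth supplements / Compound dosing: one dose, 10 µM final, 0.1% DMSO / Timing: 72 h treatment at 37 °C / Signal: CTG luminescence / Benchmarks: 32 DMSO-only cell-control wells (high), 32 MePR drug-control wells (low) per plate / Plate: collagen-coated 384-well format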

The nature of test [5]: growth inhibitors of H69AR lung tumor, primary screen, human, duplicate replicates (AID 580;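 active = viability at or under a set limit in both replicates, limit being median viability minus 3 SD, cut at about 48% in these data, passing the limit was not always enough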;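 note: 100% = mean luminescence of untreated wells and 0% = no signal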). The following applies: H69AR lung tumor cells viability, ATP luminescence, 72 h; at 10 µM; stronger effect = lower value.
Test [6] can be described thus: reversal of MRP1-mediated doxorubicin resistance, pilot screen, H69AR cells, doxorubicin co-treatment (AID 601;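 active = viability loss from added drug above about 55%, and viability with drug at most 40%, in both replicates, limit read from the data, passing the limit was not always enough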). The following applies: CellTiter-Glo, 72 h, at 10 µM; for differential viability (reversal): stronger effect = higher value.
Test [7] in a line: 384-well plate pilot, post-Golgi transport modulator project, inhibition of yeast transport mutant growth (AID 636; in the data active = inhibition above about 31%). The following applies: absorbance 615 nm, about 18 h, stronger effect = higher value.
Test [8] in a line: growth suppression of yeast trafficking mutant, preliminary HTS, modulators of trafficking downstream of Golgi apparatus project, 1536-format plate, OD 615 nm (AID 637; in the data active = inhibition above about 30%). The following applies: yeast transport mutant growth, absorbance 615 nm, 18 h; stronger effect = higher value.
Setting [9] is: H69AR cells + 2 uM doxorubicin, measured here: viability with 2 uM doxorubicin, stronger effect = lower value.
Where [10] appears, read: H69AR cells, compound alone cytotoxicity.

Molecules are shown by their SMILES. Calls of active or inactive are those of the source.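 Rule for the calls, unless noted: active = Her2 level under about 52% in both replicate screens, with viability over 70% of control (limit read from the data); inconclusive = Her2 under the limit in one screen only, or viability under 70%; inactive = Her2 level above the set limit.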

Receptor tyrosine-protein kinase erbB-2 (Homo sapiens), sequence (P04626 whole entry, looked up): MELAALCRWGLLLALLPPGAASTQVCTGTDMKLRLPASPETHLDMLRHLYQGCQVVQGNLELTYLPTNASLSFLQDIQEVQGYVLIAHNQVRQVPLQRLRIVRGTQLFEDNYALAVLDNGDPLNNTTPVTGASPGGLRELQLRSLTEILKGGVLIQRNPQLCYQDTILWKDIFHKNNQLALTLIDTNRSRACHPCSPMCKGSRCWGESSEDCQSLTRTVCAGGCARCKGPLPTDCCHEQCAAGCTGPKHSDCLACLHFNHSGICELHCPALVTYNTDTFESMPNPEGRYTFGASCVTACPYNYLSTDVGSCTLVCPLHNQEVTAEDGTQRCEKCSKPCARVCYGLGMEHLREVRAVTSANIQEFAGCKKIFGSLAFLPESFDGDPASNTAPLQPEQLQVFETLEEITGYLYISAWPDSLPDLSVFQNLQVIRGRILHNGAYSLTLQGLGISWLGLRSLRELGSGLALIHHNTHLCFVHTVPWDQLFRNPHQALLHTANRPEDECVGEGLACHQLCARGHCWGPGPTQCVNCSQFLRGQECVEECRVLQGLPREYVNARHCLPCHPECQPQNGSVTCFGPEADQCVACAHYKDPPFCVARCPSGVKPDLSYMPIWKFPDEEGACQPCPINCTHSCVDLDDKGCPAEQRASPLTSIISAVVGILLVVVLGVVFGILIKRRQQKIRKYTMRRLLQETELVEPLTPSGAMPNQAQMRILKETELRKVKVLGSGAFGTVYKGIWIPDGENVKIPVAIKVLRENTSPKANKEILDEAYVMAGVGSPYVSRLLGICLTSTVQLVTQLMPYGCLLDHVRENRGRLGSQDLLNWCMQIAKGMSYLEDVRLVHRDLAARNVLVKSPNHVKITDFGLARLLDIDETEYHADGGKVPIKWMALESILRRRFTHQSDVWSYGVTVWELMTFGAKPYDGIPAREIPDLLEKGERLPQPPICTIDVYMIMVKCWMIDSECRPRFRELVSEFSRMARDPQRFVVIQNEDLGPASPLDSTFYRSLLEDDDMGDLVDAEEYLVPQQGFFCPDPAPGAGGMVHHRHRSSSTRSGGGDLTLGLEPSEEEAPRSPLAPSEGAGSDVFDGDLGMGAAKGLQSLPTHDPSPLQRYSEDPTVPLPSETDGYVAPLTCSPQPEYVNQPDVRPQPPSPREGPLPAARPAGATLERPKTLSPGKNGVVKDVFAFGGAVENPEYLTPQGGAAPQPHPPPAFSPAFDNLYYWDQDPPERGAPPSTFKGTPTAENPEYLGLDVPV

`CC(c1nnc(SCC(=O)Nc2sccc2C#N)n1-c1ccc(Cl)cc1)N(C)C` (stereo not given): the viability in test [1] is 103%; in test [3] it was 103% (inactive); in test [4], 91.8% (inactive); in test [5] it was 75.4% (inactive); in test [6] (setting [9]) it was 81.2%; in test [6] (setting [10]), 75.4%. For the same molecule, the Her2 level in test [2] was 74% (inactive). The differential viability (reversal) in test [6] (H69AR cells + 2 uM doxorubicin) was -5.88% (inactive). Further, the inhibition in test [7] is -3.68% (inactive); in test [8], 0.79% (inactive).
`O=C(NCC1CCCO1)C1CCN(c2ccc(S(=O)(=O)N3CCCC3)cc2)CC1` (stereo not given): the viability is 115% in test [1]; 115% (inactive) in test [3]; 99.2% (inactive) in test [4]; 80% (inactive) in test [5]; 86% in test [6] (setting [9]); 80% in test [6] (setting [10]). Also, the Her2 level in test [2] is 112% (inactive). Moreover, the differential viability (reversal) in test [6] (H69AR cells + 2 uM doxorubicin) is -6.02% (inactive). Also, the inhibition in test [7] was -5.45% (inactive); in test [8], -1.5% (inactive).
Regarding `COCCN1C(=O)C(=O)/C(=C(/O)c2cccc(OC)c2)C1c1ccncc1` (stereo not given), the viability in test [1] was 99%; in test [3], 99% (inactive); in test [4] it was 101% (inactive); in test [5], 93% (inactive); in test [6] (setting [9]), 96.5%; in test [6] (setting [10]) it was 93%. Also, the Her2 level in test [2] is 104% (inactive). Moreover, the differential viability (reversal) in test [6] (H69AR cells + 2 uM doxorubicin) was -3.51% (inactive). In addition, the inhibition in test [7] was -0.26% (inactive); in test [8], 3.64% (inactive).
With `CCn1nnnc1NCc1cccn1C`, the viability in test [1] is 88%; in test [3] it was 88% (inactive); in test [4], 105% (inactive); in test [5], 95.9% (inactive); in test [6] (setting [9]) it was 92.4%; in test [6] (setting [10]), 95.9%. Further, the Her2 level in test [2] is 83% (inactive). For the same molecule, the differential viability (reversal) in test [6] (H69AR cells + 2 uM doxorubicin) is 3.54% (inactive). Further, the inhibition is -4.27% (inactive) in test [7] and 2.3% (inactive) in test [8].
With `CC(=O)C1=C(O)C(=O)N(Cc2ccco2)C1c1ccc2c(c1)OCO2` (stereo not given), the viability in test [1] is 108%; in test [3] it was 108% (inactive); in test [4], 119% (inactive); in test [5], 112% (inactive); in test [6] (setting [9]) it was 105%; in test [6] (setting [10]), 112%. Also, in test [2], the Her2 level was 84.5% (inactive). Also, the differential viability (reversal) in test [6] (H69AR cells + 2 uM doxorubicin) is 7.12% (inactive). Moreover, the inhibition in test [7] was -5.07% (inactive); in test [8], 0.48% (inactive).
`O=C(O)c1c(Cl)c(Cl)c(Cl)c(Cl)c1C(=O)N1CCOCC1`: the viability was 109% in test [1]; 109% (inactive) in test [3]; 106% (inactive) in test [4]; 95.7% (inactive) in test [5]; 92.8% in test [6] (setting [9]); 95.7% in test [6] (setting [10]). The Her2 level in test [2] was 90% (inactive). Besides, in test [6] (H69AR cells + 2 uM doxorubicin), the differential viability (reversal) is 2.91% (inactive). Also, the inhibition was -5.97% (inactive) in test [7] and 0.16% (inactive) in test [8].
Take `CC(=O)Nc1ccc(S(=O)(=O)N2CCC(c3nc4ccccc4[nH]3)CC2)cc1`: the viability is 93% in test [1]; 93% (inactive) in test [3]; 78.9% (inactive) in test [4]; 93.6% (inactive) in test [5]; 83.9% in test [6] (setting [9]); 93.6% in test [6] (setting [10]). Besides, the Her2 level in test [2] is 81.5% (inactive). Moreover, the differential viability (reversal) in test [6] (H69AR cells + 2 uM doxorubicin) was 9.73% (inactive). The inhibition in test [7] is -3.78% (inactive); in test [8], 0% (inactive).
For the molecule `COc1ccc(CCNC(=O)CSc2nncn2N)cc1OC`, the viability is 93.5% in test [1]; 93.5% (inactive) in test [3]; 109% (inactive) in test [4]; 96.4% (inactive) in test [5]; 88.4% in test [6] (setting [9]); 96.4% in test [6] (setting [10]). For the same molecule, the Her2 level in test [2] is 80.5% (inactive). In addition, the differential viability (reversal) in test [6] (H69AR cells + 2 uM doxorubicin) is 8% (inactive). The inhibition in test [7] was -2.11% (inactive); in test [8], -3.5% (inactive).
In the case of `O=C(Cc1c(O)c2ccccc2[nH]c1=O)NCc1ccc(F)cc1`, the viability was 121% in test [1]; 121% (inactive) in test [3]; 90.5% (inactive) in test [4]; 91.3% (inactive) in test [5]; 88.5% in test [6] (setting [9]); 91.3% in test [6] (setting [10]). Further, the Her2 level in test [2] was 87.5% (inactive). Also, the differential viability (reversal) in test [6] (H69AR cells + 2 uM doxorubicin) is 2.8% (inactive). Moreover, the inhibition in test [7] is -4.87% (inactive); in test [8], 10% (inactive).
Consider `CCN(CC)c1ccc(CNc2ccc(Br)cn2)cc1`, for which the viability in test [1] is 108%; in test [3] it was 108% (inactive); in test [4], 106% (inactive); in test [5], 90.7% (inactive); in test [6] (setting [9]), 105%; in test [6] (setting [10]), 90.7%. Besides, the Her2 level in test [2] is 92.5% (inactive). In addition, the differential viability (reversal) in test [6] (H69AR cells + 2 uM doxorubicin) is -14.7% (inactive). In addition, the inhibition in test [7] is -0.66% (inactive); in test [8] it was -3.11% (inactive).
For `COC(=O)c1cc(-c2c(C)oc3cc(O)ccc3c2=O)c(C)o1`, the viability was 100% in test [1]; 100% (inactive) in test [3]; 91.3% (inactive) in test [4]; 84.9% (inactive) in test [5]; 91.1% in test [6] (setting [9]); 84.9% in test [6] (setting [10]). Moreover, the Her2 level in test [2] was 90.5% (inactive). For the same molecule, the differential viability (reversal) in test [6] (H69AR cells + 2 uM doxorubicin) is -6.25% (inactive). The inhibition is -4.94% (inactive) in test [7] and -1.27% (inactive) in test [8].
As for `CCN(CCCNC(=O)c1cn(CC)c2ccc(S(=O)(=O)N(C)C)cc2c1=O)c1cccc(C)c1`, the viability is 98% in test [1]; 98% (inactive) in test [3]; 61.6% (inactive) in test [4]; 80% (inactive) in test [5]; 19.6% in test [6] (setting [9]); 80% in test [6] (setting [10]). In addition, in test [2], the Her2 level was 74.5% (inactive). Also, in test [6] (H69AR cells + 2 uM doxorubicin), the differential viability (reversal) was 60.4% (active). The inhibition in test [7] is -2.8% (inactive); in test [8], 4.26% (inactive).
Turning to `O=C(O)CCCNS(=O)(=O)c1ccc(NCc2ccccc2)c(C(=O)O)c1`, the viability was 87% in test [1]; 87% (inactive) in test [3]; 92.3% (inactive) in test [4]; 93% (inactive) in test [5]; 91.4% in test [6] (setting [9]); 93% in test [6] (setting [10]). The Her2 level in test [2] was 94% (inactive). Moreover, the differential viability (reversal) in test [6] (H69AR cells + 2 uM doxorubicin) was 1.6% (inactive). The inhibition in test [7] is -6.89% (inactive); in test [8] it was 0.83% (inactive).
With `Cc1ccc(-c2nnn(CC(=O)N(Cc3cccs3)C(C(=O)NC(C)(C)C)c3ccc(C)o3)n2)o1` (stereo not given), the viability in test [1] was 86.5%; in test [3] it was 86.5% (inactive); in test [4] it was 93.4% (inactive); in test [5], 79% (inactive); in test [6] (setting [9]), 75.7%; in test [6] (setting [10]) it was 79%. The Her2 level in test [2] is 96.5% (inactive). Also, the differential viability (reversal) in test [6] (H69AR cells + 2 uM doxorubicin) was 3.37% (inactive). Also, the values for the inhibition in test [7] and in test [8] were -0.77% (inactive) and -5.67% (inactive), respectively.
In the case of `COc1cc(S(=O)(=O)N2CCOCC2)ccc1NC(=O)COC(=O)c1ccccn1`, the viability is 114% in test [1]; 114% (inactive) in test [3]; 85.8% (inactive) in test [4]; 84.8% (inactive) in test [5]; 97.6% in test [6] (setting [9]); 84.8% in test [6] (setting [10]). Also, the Her2 level in test [2] is 92% (inactive). For the same molecule, the differential viability (reversal) in test [6] (H69AR cells + 2 uM doxorubicin) was -12.8% (inactive). In addition, the inhibition in test [7] is -6.71% (inactive); in test [8], -0.18% (inactive).
